Assay results taken from ChEMBL document CHEMBL2034908, “Isoxazolo(aza)naphthoquinones: a new class of cytotoxic Hsp90 inhibitors” (Eur J Med Chem, 2012).
The source made the active and inactive calls. No cut-off for these calls is given here.

Tests used:
[1] = Cytotoxicity against human STO cells after 72 hrs; format: functional, cell-based
Procedure, shortened: (§1)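 Compounds were dissolved fresh in DMSO and diluted in culture medium. Cells were exposed for 72 h at 37 °C in medium with 10% heat-inactivated FBS under 5% CO2. IC50 reported ± SD. STO cells were grown in 50/50 DMEM-Ham's F12 with 10% FBS and 2 mM L-Gln.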

[2] = tested on: A-431; assay: Cytotoxicity against human A431 cells after 72 hrs; format: functional, cell-based; details: A-431, 72 h
[3] = tested on: NCI-H460; assay: Cytotoxicity against human NCI-H460 cells after 72 hrs; format: functional, cell-based; details: NCI-H460, 72 h; procedure, shortened: as §1
[4] = Binding affinity to Hsp90 after 4 hrs by GM-FITC based fluorescence polarization assay
Procedure, shortened: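 Commercial Hsp90 at 30 nM was mixed with GM-FITC tracer at 5 nM and serially diluted compound. Buffer: 20 mM HEPES(K) pH 7.3, 50 mM KCl, 5 mM MgCl2, 20 mM Na2MoO4, 0.01% NP40, with fresh 0.1 mg/ml bovine gamma globulin and 2 mM DTT. Shaken 4 h at 4 °C, then FP read in mP. IC50 is the concentration displacing 50% of tracer, from triplicate wells by nonlinear least-squares fit.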

[5] = tested on: NCI-H460; assay: Cytotoxicity against human NCI-H460 cells at >1 uM after 72 hrs; format: functional
[6] = target: T1, Heat shock protein HSP90 (Homo sapiens) (UniProt P07900+P08238); assay: Inhibition of Hsp90 in human A431 cells assessed as down-regulation of EGFR expression after 24 hrs by Western blotting analysis; format: cell-based; details: A-431
Procedure, shortened: (§2)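 Cells were treated 24 h with drug freshly made in DMSO and diluted in medium with 10% FBS. Where a single level was used, it was 22 nM. Lysates: cells rinsed twice in ice-cold PBS with 0.1 mM orthovanadate, then lysed in hot sample buffer. Protein was quantified by BCA, run on SDS-PAGE and blotted to nitrocellulose. Detection used HRP secondary antibodies and chemiluminescence, with actin as loading control.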

[7] = target: T1, Heat shock protein HSP90 (Homo sapiens); assay: Inhibition of Hsp90 in human A431 cells assessed as up-regulation of Hsp70 in human A431 cells after 24 hrs by Western blotting analysis; format: cell-based; details: A-431; procedure, shortened: as §2
[8] = target: T1, Heat shock protein HSP90 (Homo sapiens); assay: Inhibition of Hsp90 in human A431 cells assessed as down-regulation of Akt expression after 24 hrs by Western blotting analysis; format: cell-based; details: A-431; procedure, shortened: as §2
[9] = target: T1, Heat shock protein HSP90 (Homo sapiens); assay: Inhibition of Hsp90 in human A431 cells assessed as down-regulation of Cdk4 expression after 24 hrs by Western blotting analysis; format: cell-based; details: A-431; procedure, shortened: as §2
[10] = target: T1, Heat shock protein HSP90 (Homo sapiens); assay: Inhibition of Hsp90 in human A431 cells assessed as down-regulation of survivin expression after 24 hrs by Western blotting analysis; format: cell-based; details: A-431; procedure, shortened: as §2
[11] = target: T1, Heat shock protein HSP90 (Homo sapiens); assay: Inhibition of Hsp90 in human A431 cells assessed as down-regulation of Raf expression at 22 nM after 24 hrs by Western blotting analysis; format: cell-based; details: A-431; procedure, shortened: as §2
[12] = target: T1, Heat shock protein HSP90 (Homo sapiens); assay: Inhibition of Hsp90 in human A431 cells assessed as down-regulation of Cdk4 expression at 22 nM after 24 hrs by Western blotting analysis; format: cell-based; details: A-431; procedure, shortened: as §2
[13] = target: T1, Heat shock protein HSP90 (Homo sapiens); assay: Inhibition of Hsp90 in human A431 cells assessed as down-regulation of EGFR expression at 22 nM after 24 hrs by Western blotting analysis; format: cell-based; details: A-431; procedure, shortened: as §2
[14] = target: T1, Heat shock protein HSP90 (Homo sapiens); assay: Inhibition of Hsp90 in human A431 cells assessed as down-regulation of survivin expression at 22 nM after 24 hrs by Western blotting analysis; format: cell-based; details: A-431; procedure, shortened: as §2
[15] = target: T1, Heat shock protein HSP90 (Homo sapiens); assay: Inhibition of Hsp90 in human STO cells assessed as down-regulation of Cdk4 expression at 22 nM after 24 hrs by Western blotting analysis; format: cell-based; procedure, shortened: as §2
[16] = target: T1, Heat shock protein HSP90 (Homo sapiens); assay: Inhibition of Hsp90 in human STO cells assessed as down-regulation of survivin expression at 22 nM after 24 hrs by Western blotting analysis; format: cell-based; procedure, shortened: as §2
[17] = tested on: A-431; assay: Antitumor activity against human A431 cells xenografted in athymic nude Swiss mouse assessed as tumor growth inhibition at 10 mg/kg, po qd for 4 days per week for 3 weeks; format: functional; details: read-out: GI
Procedure, shortened: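 Female athymic Swiss nude mice, 8–10 weeks old, bearing A431 squamous carcinoma xenografts. Drug dissolved in physiologic saline and given orally at 10 mg/kg, qdx4d/week for 3 weeks. Dosing started when tumours were just palpable. Tumour growth inhibition was assessed.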

[18] = target: T1, Heat shock protein HSP90 (Homo sapiens); assay: Inhibition of Hsp90 in human STO cells assessed as down-regulation of Raf expression at 22 nM after 24 hrs by Western blotting analysis; format: cell-based; procedure, shortened: as §2

| SMILES | IC50 [4] [nM] | pIC50 [4] | IC50 [1] [nM] | IC50 [2] [nM] | IC50 [3] [nM] | also measured |
| --- | --- | --- | --- | --- | --- | --- |
| O=C1c2ccccc2C(=O)c2c(-c3cccc[n+]3Cc3ccccc3)noc21.[Br-] | 200000 | 3.7 | 2240 | 2240 | > 1000 |  |
| COc1cc(O)c(-c2noc3c2C(=O)c2ccccc2C3=O)cc1Cl | > 100000 |  | 300 | 2980 | > 1000 |  |
| O=C1c2ccccc2C(=O)c2c(-c3ccc4[nH]ccc4c3)noc21 | > 100000 | 5.71 | 320 | 320 | 300 |  |
| COc1cc(OC)c(-c2noc3c2C(=O)c2ccccc2C3=O)cc1Cl | > 100000 |  | 135 | 1400 | 880 |  |
| O=C1c2cccc(O)c2C(=O)c2c(-c3cc[n+](Cc4ccccc4)cc3)noc21.[Br-] | 98 | 7.01 | 21600 | 21600 | 880 |  |
| CC(=O)Oc1cccc2c1C(=O)c1c(-c3cc[n+](Cc4ccccc4)cc3)noc1C2=O.[Br-] | 31 | 7.51 | 3960 | 3960 | > 1000 | Activity [5]: 32% |
| C[n+]1ccc(-c2noc3c2C(=O)c2ccccc2C3=O)cc1.[I-] | 630 | 6.2 | 1200 | 480 | 330 |  |
| C=CCNC1=C2C[C@@H](C)C[C@H](OC)[C@H](O)[C@@H](C)/C=C(\C)[C@H](OC(N)=O)[C@@H](OC)/C=C\C=C(/C)C(=O)NC(=CC1=O)C2=O [TANESPIMYCIN] | 1100 |  |  | 69 | 10 |  |
| O=C1c2ccccc2C(=O)c2c(-c3cc(Cl)c(O)cc3O)noc21 | 4200 | 5.38 | 1000 | 23000 | > 1000 |  |
| Cl.O=C1c2ccncc2C(=O)c2c(-c3ccc(OCCN4CCOCC4)cc3)noc21 | < 5 | 8.47 | 54 | 20 | 41 | inhibition [6]: Dose-dependent effect; inhibition [7]: Dose-dependent effect; inhibition [8]: Dose-dependent effect; inhibition [9]: Dose-dependent effect; inhibition [10]: Dose-dependent effect |
| O=C1c2ccccc2C(=O)c2c(-c3ccc[n+](Cc4cnccn4)c3)noc21.[Br-] | 510 | 6.29 | 110 | 42 | 46 |  |
| O=C1c2ccccc2C(=O)c2c(-c3ccccn3)noc21 | 1060 | 5.97 | 20 | 340 | 1000 |  |
| O=C1c2ccccc2C(=O)c2c(-c3cc[n+](Cc4ccccc4)cc3)noc21.[Br-] | 34 | 7.47 | 2.2 | 1.6 | 18 | inhibition [11]: Active; inhibition [7]: Dose-dependent effect; inhibition [12]: Active; inhibition [13]: Active; inhibition [14]: Active; inhibition [15]: Active; inhibition [16]: Active; inhibition in vivo at 10 mg/kg [17]: 50%; inhibition [18]: Active |
| O=C1c2ccccc2C(=O)c2c(-c3ccc[n+](Cc4ccccc4)c3)noc21.[Br-] | 770 | 6.11 | 10 | 20 | 21 |  |
| Cl.O=C1c2ccccc2C(=O)c2c(-c3ccc(OCCN4CCOCC4)cc3)noc21 | 1200 | 5.92 | 1130 | 440 | 866 |  |
| O=C1c2ccccc2C(=O)c2c(/C=C/c3ccccc3)noc21 | > 100000 |  | 120 | 320 | > 1000 | Activity [5]: 40% |
| CC(=O)Oc1c2ccccc2c(OC(C)=O)c2c(-c3ccc(F)cc3)noc12 | > 100000 |  | 670 | 690 | > 1000 |  |
| COc1ccc(-c2noc3c(OC(C)=O)c4ccccc4c(OC(C)=O)c23)cc1 | > 100000 |  | 1000 | 1300 | > 1000 | Activity [5]: 39% |
| O=C1c2ccccc2C(=O)c2c(-c3ccccc3)noc21 | 7850 | 5.11 | 20 | 120 | 120 |  |
| O=C1c2ccccc2C(=O)c2c(-c3cc[n+](Cc4cnccn4)cc3)noc21.[Br-] | 680 | 6.17 | 220 | 52 | 17 |  |
| O=C1c2ccccc2C(=O)c2c(-c3ccccc3O)noc21 | 1550 | 5.81 | 3400 | 3400 | > 1000 |  |

Continued, in another order:

| IC50 [4] [nM] | pIC50 [4] | SMILES | IC50 [1] [nM] | IC50 [2] [nM] | IC50 [3] [nM] | also measured |
| --- | --- | --- | --- | --- | --- | --- |
| 1900 | 5.72 | COc1cccc2c1C(=O)c1c(-c3ccncc3)noc1C2=O | 261 | 330 | 880 |  |
| 5600 | 5.25 | O=C1c2ccncc2C(=O)c2c(-c3ccc(F)cc3)noc21 | 4 | 4 | 183 |  |
| 340 | 6.47 | COc1cccc2c1C(=O)c1c(-c3cc[n+](Cc4ccccc4)cc3)noc1C2=O.[Br-] | 168 | 168 | 180 |  |
| 200000 | 3.7 | COc1ccccc1-c1noc2c1C(=O)c1ccccc1C2=O | 660 | 130 | 290 |  |
| > 100000 |  | O=C1c2cccc(O)c2C(=O)c2c(-c3ccncc3)noc21 | 103 | 68 | 880 |  |
| 1600 | 5.61 | COc1ccc(-c2noc3c2C(=O)c2cnccc2C3=O)cc1 | 92 | 98 | 446 |  |
| 1940 |  | CC(=O)Oc1cccc2c1C(=O)c1c(-c3ccc(F)cc3)noc1C2=O | 1050 | 270 | 78 |  |
| 120 | 6.92 | O=C1c2ccncc2C(=O)c2c(-c3ccncc3)noc21 | 60 | 8.5 | 85 |  |
| 200000 | 3.7 | O=C1c2ccccc2C(=O)c2c(-c3ccc(F)cc3)noc21 | 20 | 260 | 350 |  |
| > 100000 |  | O=C1c2ccccc2C(=O)c2c(-c3ccc(O)cc3)noc21 | 460 | 210 | 510 |  |
| 290 | 6.54 | O=C1c2cccc(O)c2C(=O)c2c(-c3ccc(F)cc3)noc21 | 610 | 290 | 124 |  |
| 390 | 6.41 | O=C1c2ccccc2C(=O)c2c(-c3ccncc3)noc21 | 11 | 56 | 140 |  |
| 5840 |  | COc1ccc(-c2noc3c2C(=O)c2ccccc2C3=O)cc1 | 160 | 350 | 650 |  |
| 540 | 6.27 | O=C1c2ccccc2C(=O)c2c(-c3cccnc3)noc21 | 40 | 43 | 62 |  |
| 84 | 7.08 | CC(=O)Oc1cccc2c1C(=O)c1c(-c3ccncc3)noc1C2=O | 150 | 60 | 150 |  |
